Measurements as given in ChEMBL document CHEMBL4190252, “Synthesis, antitumor activity and CDK1 inhibiton of new thiazole nortopsentin analogues” (Eur J Med Chem, 2017).
Calls of active or inactive are those of the source. The calls are words filed in the database; no cut-off is given here.

Columns and labels:
[1] = molecular target: Cyclin-dependent kinase 1/cyclin B1 (Homo sapiens) (UniProt P06493+P14635); experiment: Inhibition of recombinant human full length His-tagged CDK1/cyclin B expressed in baculovirus expression system at 0.1 to 10 uM after 60 mins in presence of omnia peptide substrate by fluorescence based assay
Procedure, shortened: (§1)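 Recombinant human CDK1/cyclin B in kinase buffer with Omnia peptide substrate, ATP and DTT, with inhibitor at 0.1–10 µM. Reactions ran for 60 min at 30 °C, with fluorescence read at ex 360/em 485 nm. Initial velocity came from the RFU-versus-time slope and was plotted against concentration for a dose-response IC50 fit. Values are mean±SD of two determinations.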

MCF7 [2] = experiment: Cell cycle arrest in human MCF7 cells assessed as accumulation at G0/G1 phase at GI50 concentration after 48 hrs by propidium iodide-staining based flow cytometry (reference value: 63.5%); format: functional
Procedure, shortened: (§2)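 Cells were trypsinized, washed in cold PBS, and 1 x 10^6 cells stained with 20 µg/ml PI plus 200 µg/ml RNase for 30 min at room temperature in the dark. At least 1x 10^4 cells were analysed by flow cytometry. Mean±SD of three experiments in triplicate.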

MCF7 [3] = experiment: Induction of apoptosis in human MCF7 cells assessed as early apoptotic cells at 5 x 10^-8 M after 72 hrs by Annexin V/propidium iodide double staining-based flow cytometry (reference value: 1%); format: functional
Procedure, shortened: (§3)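 MCF-7 cells were grown in RPMI with 10% FBS, 2 mM L-glutamine and antibiotics at 37 °C in 5% CO2. They were seeded at 2.0 x 10^5 cells/cm2 in triplicate, left to adhere overnight, then treated for 72 h; DMSO 0.1% served as vehicle. Trypsinised cells at 2.0 x 10^5/mL were stained with annexin V-FITC and PI for 15 min at room temperature in the dark. At least 1.0 x 10^4 cells were gated into viable, early apoptotic, late apoptotic and necrotic quadrants.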

MCF7 [4] = experiment: Induction of apoptosis in human MCF7 cells assessed as viable cells at 5 x 10^-8 M after 72 hrs by Annexin V/propidium iodide double staining-based flow cytometry (reference value: 98.9%); format: functional; details: MCF7, 72 h, read-out: Activity; procedure, shortened: as §3
MCF7 [5] = experiment: Induction of apoptosis in human MCF7 cells assessed as necrotic cells at 5 x 10^-8 M after 72 hrs by Annexin V/propidium iodide double staining-based flow cytometry (reference value: 0.1%); format: functional; procedure, shortened: as §3
MCF7 [6] = experiment: Cell cycle arrest in human MCF7 cells assessed as accumulation at G2/M phase at GI50 concentration after 48 hrs by propidium iodide-staining based flow cytometry; format: functional; procedure, shortened: as §2
[7] = molecular target: Cyclin-dependent kinase 1/cyclin B1 (Homo sapiens, UniProt P06493); experiment: Inhibition of recombinant human full length His-tagged CDK1/cyclin B expressed in baculovirus expression system after 60 mins in presence of omnia peptide substrate by fluorescence based assay; procedure, shortened: as §1
Chain of Cyclin-dependent kinase 1/cyclin B1 (P06493 whole entry): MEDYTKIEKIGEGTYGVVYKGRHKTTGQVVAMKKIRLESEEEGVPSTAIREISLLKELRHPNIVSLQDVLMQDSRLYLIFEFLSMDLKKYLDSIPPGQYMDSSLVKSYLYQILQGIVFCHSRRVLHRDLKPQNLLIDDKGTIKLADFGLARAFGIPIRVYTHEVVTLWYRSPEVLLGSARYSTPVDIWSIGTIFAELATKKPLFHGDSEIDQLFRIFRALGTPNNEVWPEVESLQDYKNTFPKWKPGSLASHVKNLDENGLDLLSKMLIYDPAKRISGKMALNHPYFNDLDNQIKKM
Chain of Cyclin-dependent kinase 1/cyclin B1 (P14635 whole entry, further chain): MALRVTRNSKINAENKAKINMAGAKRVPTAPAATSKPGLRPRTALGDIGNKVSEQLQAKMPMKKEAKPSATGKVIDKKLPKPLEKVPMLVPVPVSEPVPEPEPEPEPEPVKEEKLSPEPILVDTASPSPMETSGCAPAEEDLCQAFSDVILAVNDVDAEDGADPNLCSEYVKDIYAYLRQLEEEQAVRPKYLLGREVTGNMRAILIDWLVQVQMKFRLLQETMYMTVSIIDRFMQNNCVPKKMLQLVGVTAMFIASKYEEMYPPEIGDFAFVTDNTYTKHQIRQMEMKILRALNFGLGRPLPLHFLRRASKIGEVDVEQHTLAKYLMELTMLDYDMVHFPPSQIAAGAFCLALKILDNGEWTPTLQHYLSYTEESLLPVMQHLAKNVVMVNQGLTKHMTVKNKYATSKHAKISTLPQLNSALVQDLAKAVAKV

Chain of Cyclin-dependent kinase 1/cyclin B1 (Homo sapiens) (P06493 whole entry, looked up): as the sequence (P06493 whole entry) above
Chain of Cyclin-dependent kinase 1/cyclin B1 (Homo sapiens) (P14635 whole entry, looked up): as the sequence (P14635 whole entry, further chain) above

Structure (SMILES) | inhibition [1] | Activity (MCF7 [2]) | Activity (MCF7 [3]) | viability at 0.05 µM (MCF7 [4]) | Activity (MCF7 [5]) | Activity (MCF7 [6]) | IC50 [7]
COCCn1cc(-c2csc(-c3c[nH]c4ccc(Br)cc34)n2)c2cccnc21 | inactive | 9% |  |  |  |  | 
COCCn1cc(-c2nc(-c3c[nH]c4ncccc34)cs2)c2cc(OC)ccc21 |  |  | 54.2% | 45.8% | 0% | >50% | 1140 nM
